Most compounds without a hit are left out; they make up all but 2% or so of the library.
SR-BI uptake up: activators of SR-BI mediated HDL lipid uptake; CHO ldlA[mSR-BI] cells, DiI-HDL uptake fluorescence, 3 h; 100 = double the neutral-control signal; activation, % at 12.5 µM; actives 0.096% (n = 320,000);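 active = mean replicate activation of at least 60% and every replicate at or above 60%; inconclusive = mean or all-replicate condition met, but not both; inactive = mean below 60% and not all replicates reaching 60%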;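 also: 0% = median plate neutral-control signal and 100% = twice that signal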
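Assay system: LDL receptor-deficient CHO ldlA cells overexpressing murine SR-BI / Medium: BSA-supplemented, HEPES-buffered Ham's F12, pH 7.4 / Probe or stimulus: DiI-labelled HDL at 10 µg/mL final / Timing: compound with DiI-HDL co-incubation, 3 h at 37 °C / Technique: bottom-read cell fluorescence after medium removal, ex 550/em 595 nm / Measure: HDL uptake via cellular fluorescence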
ARNT TACC3 PPI: disruptors of human ARNT/TACC3 interaction. AlphaScreen His-ARNT PAS-B/GST-TACC3 binding, luminescence; TACC3 fragment carries E629A point mutation. inhibition, % at 9.99 µM. Q9Y6A5. actives 0.66% (n = 390,000);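 active = mean inhibition of replicates at least 50% and at least half of replicates each reaching 50%; inconclusive = half or more replicates reach 50% but mean below 50%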;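 also: 0% = complete ARNT plus TACC3 wells and 100% = ARNT alone without TACC3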
HGIII-sPLA2 inh: Blocks human group III sPLA2 activity | Q9NZ20 | QFRET BODIPY PC-A2 liposome hydrolysis, fluorescence | inhibition, % at 12.2 µM | actives 0.56% (n = 370,000);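 active = inhibition above mean plus 3 SD of compounds lying within the high and low control bounds, cut at about 19% in these data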;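 also: 0% = median of test compound wells and 100% = no enzyme DMSO wells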
NSD2 inh: blocks human histone methyltransferase NSD2 | NSD2 peptide methylation, AlphaScreen, 120 min | inhibition, % at 12.5 µM | actives 0.54% (n = 310,000) | AID 743445; in the data active = inhibition above about 50%
SR-BI DiI inh: mouse SR-BI HDL lipid transfer inhibition. ldlA[mSR-BI] CHO cells, DiI-HDL uptake fluorescence, 3 h. inhibition, % at 12.5 µM. actives 0.96% (n = 320,000);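 active = mean replicate inhibition of at least 70% and a set share of replicates each scoring 70 or more; inconclusive = meets just one of the two criteria; inactive = fails both criteria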;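 also: 0% = median of neutral control wells and 100% = median of positive control wells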
Xi reactivation: X-chromosome reactivation activator; XiGFP mouse fibroblasts, % GFP-positive cells imaging, 3 d; cells co-treated with 5-aza-dC sensitizer; scaled so ellipticine positive control = 100%; activation, % at 7.58 µM; AID 743238; actives 0.055% (n = 360,000);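 active = mean normalized replicate activation at least 10% and every replicate at or above 10%; inconclusive = only one of the two criteria met; inactive = mean below 10% and not all replicates reach 10%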;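 also: 0% = median of on-plate neutral control wells and 100% = ellipticine 6 µM median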
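assay system = SV40-immortalized XiGFP fibroblast cells, line 68-5-11 | buffer or medium = DMEM plus 5-aza-dC sensitizer | doses = single-point pinned compound dosing | times = 3-day compound exposure, then 15 min fixation at room temperature | benchmarks = positive control ellipticine, 6 µM final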
* hit, by the source's call; ? = inconclusive; nt = not tested or not shown.

SMILES | SR-BI uptake up | ARNT TACC3 PPI | HGIII-sPLA2 inh | NSD2 inh | SR-BI DiI inh | Xi reactivation
O=C(/C=C/c1ccc(S(=O)(=O)N2CCOCC2)cc1)N1CCN(c2ccccc2)CC1 | -5 | 1 | -2 | -1 | 5 | 0
CCOC(=O)c1cc(-c2cc(OC)c(OC)c(OC)c2)nc2c1c(=O)[nH]c(=O)n2Cc1ccccc1 | -1 | 0 | -3 | -1 | 1 | 0
O=C(Nc1cccc(C(F)(F)F)c1)Nc1ccc(N2CCCC2)c(S(=O)(=O)Nc2ccccc2Cl)c1 | -91 | -3 | -19 | 0 | 91* | 1
O=C(Nc1nnc(-c2ccccc2Cl)o1)c1cccnc1 | 27 | 54* | 0 | -6 | -27 | nt
Cn1nnnc1Sc1ncnc2scc(-c3cccc4ccccc34)c12 | 12 | -5 | 11 | nt | -12 | 0
O=C(N/N=C/c1c[nH]c2ccccc12)c1cc(-c2ccc(-c3ccccc3)cc2)n[nH]1 | -94 | -12 | -6 | -2 | 94* | nt
CCC1=NN(C(=O)c2ccc(C)cc2)C(O)(c2ccc(Br)cc2)C1 (centres undefined) | 103* | -5 | -4 | 1 | -103 | 0
O=[N+]([O-])c1ccc(O)c2ncccc12 | 9 | 56* | -6 | nt | -9 | 1
CCCCCC(=O)Nc1nc(C)c(-c2csc(Nc3cc(OC)ccc3OC)n2)s1 | -99 | -2 | 2 | nt | 99* | 0
O=c1oc2c(-c3ccc([N+](=O)[O-])cc3)cc(O)cc2s1 | -77 | -7 | -5 | -1 | 77* | -1
NC1=NC(=O)/C(=C/c2cccc(-c3ccc(S(N)(=O)=O)cc3)c2)S1 | 21 | nt | 0 | nt | -21 | 0
COc1cc(/C=C(\C#N)c2nc3ccccc3[nH]2)ccc1Oc1ccc([N+](=O)[O-])cn1 | -74 | -17 | -7 | 0 | 74* | nt
O=C(C[C@H]1CC[C@H](NC(=O)c2cccc(F)c2)[C@@H](CO)O1)NCc1ccc(Oc2ccccc2)cc1 | nt | 6 | nt | nt | nt | 1
COc1ccc2nc(NN=C(C)c3ccccn3)cc(C)c2c1 | -31 | 70* | -4 | 2 | 31 | 0
COc1ccc(-c2nn(-c3ccccc3)cc2/C=C/C(=O)OCC(=O)Nc2ccc(C#N)cc2)cc1 | -87 | -3 | nt | nt | 87* | nt
Oc1nc(Nc2ccc(F)cc2)sc1/C=C1\C=Nc2ccccc21 | nt | 6 | -41 | -2 | nt | 0
COc1cc(OC)c(NC(=O)c2cncn2-c2ccc(F)cc2)cc1Cl | -72 | 4 | 4 | 9 | 72* | 0
Cc1[nH]n(-c2ccccc2)c(=O)c1C(c1cccc([N+](=O)[O-])c1)c1c(C)[nH]n(-c2ccccc2)c1=O | -28 | nt | -10 | 24 | 28 | 0
CCn1c(Cl)c(C=O)s/c1=N\S(=O)(=O)c1ccccc1 | -12 | 9 | 11 | nt | 12 | 35*
C/C(=N\NC(=S)NCc1ccccc1)c1cccc(Br)c1 | 6 | 0 | 8 | 5 | -6 | 0
CC(C)CNC(=O)COC(=O)c1cc(Cl)cc(Cl)c1N | -2 | 0 | 0 | -2 | 2 | nt
CCOC(=O)C1=C(C)NC(C)=C(C(=O)OCC)C1c1cn(-c2ccccc2)nc1-c1ccco1 | 18 | 62* | -5 | 0 | -18 | nt
CC1CCCCN1CCNC(=O)c1ccc2c(c1)N(Cc1cccc(Cl)c1)C(=O)c1ccccc1S2(=O)=O (centres undefined) | nt | nt | -6 | 0 | nt | 0
O=C(N/N=C/c1cc([N+](=O)[O-])ccc1O)c1cccc2cc[nH]c12 | -144 | 9 | -2 | 1 | 144* | 0
O=C(NN=Cc1ccccc1O)C1CC1 | 6 | 39* | -2 | -3 | -6 | 0
COc1ccc([C@H]2[C@@H]3C=CCC[C@@]3(C)C(=O)N2Cc2ccccc2)cc1Cl | -13 | -24 | 2 | nt | 13 | 0
CC(=O)NC(c1ccco1)c1ccc2cccnc2c1O (centres undefined) | 11 | 63* | nt | 1 | -11 | nt
COc1ccc(S(=O)(=O)Nc2ccc3c(c2)C(=O)N([C@@H](C)CO)C[C@H](C)[C@H](CN(C)CC2CCCCC2)OCCCC[C@H](C)O3)cc1 | nt | -18 | nt | nt | nt | 1
CC(C)CC(=O)Nc1ccc(S(=O)(=O)Nc2nccs2)cc1 | 65* | -6 | -6 | -5 | -65 | 0
